# Reference: ChEMBL document CHEMBL5058577, “EUbOPEN Chemogenomics Library 2 (Multiplex)” (2022)
# Test system: HEK-293T
# Assay: Multiplex assay against HEK293T
# Format: toxicity, cell-based
# Conditions: human
# Outline: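 Compound was added to live cells that had been stained at seeding with Hoechst33342, BioTracker Green Microtubule Cytoskeleton Dye, MitoTracker Red and Annexin V Alexa Fluor 680, and imaging followed on a CQ1 microscope at 37°C and 5% CO2. CellPathfinder machine-learning gating divided cells into Hoechst high-intensity objects or normal cells, normal cells into healthy, pyknosed or fragmented nuclei, and pyknosed cells into mitotic or apoptotic. Tubulin, mitochondrial-mass and membrane-permeability phenotypes are per cents of healthy-nucleus cells.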
# [1] = 12 h, 1 µM, compound concentration 1 uM, replicate 1
# [2] = 12 h, 1 µM, compound concentration 1 uM, replicate 2
# [3] = 12 h, 10 µM, compound concentration 10 uM, replicate 1
# [4] = 12 h, 10 µM, compound concentration 10 uM, replicate 2
# [5] = 24 h, 1 µM, compound concentration 1 uM, replicate 1
# [6] = 24 h, 1 µM, compound concentration 1 uM, replicate 2
# [7] = 24 h, 10 µM, compound concentration 10 uM, replicate 1
# [8] = 24 h, 10 µM, compound concentration 10 uM, replicate 2
# [9] = 48 h, 1 µM, compound concentration 1 uM, replicate 1
# [10] = 48 h, 1 µM, compound concentration 1 uM, replicate 2
# [11] = 48 h, 10 µM, compound concentration 10 uM, replicate 1
# [12] = 48 h, 10 µM, compound concentration 10 uM, replicate 2
structure (smiles),measurement,setting,value
Cc1sc2c(c1C)C(c1ccc(Cl)cc1)=N[C@H](CC(=O)OC(C)(C)C)c1nnc(C)n1-2,Population Apoptotic (%),[1],40%
same,Population Fragmented Nuclei (%),[1],8%
same,Population Healthy Nuclei (%),[1],80%
same,Population Hoechst High Intensity Objects (%),[1],8%
same,Population Membrane Permeable-Phenotype (%),[1],0%
same,Population Mitochondria Different-Phenotype (%),[1],49%
same,Population Mitotic Cells (%),[1],60%
same,Population Normal (%),[1],91%
same,Population Pyknosed Nuclei (%),[1],10%
same,Population Tubulin-Different-Phenotype (%),[1],32%
same,Total Cell Count,[1],478
same,Population Apoptotic (%),[2],44%
same,Population Fragmented Nuclei (%),[2],6%
same,Population Healthy Nuclei (%),[2],76%
same,Population Hoechst High Intensity Objects (%),[2],9%
same,Population Mitochondria Different-Phenotype (%),[2],65%
same,Population Mitotic Cells (%),[2],55%
same,Population Normal (%),[2],90%
same,Population Pyknosed Nuclei (%),[2],17%
same,Population Tubulin-Different-Phenotype (%),[2],26%
same,Total Cell Count,[2],333
same,Population Apoptotic (%),[3],41%
same,Population Fragmented Nuclei (%),[3],7%
same,Population Healthy Nuclei (%),[3],76%
same,Population Hoechst High Intensity Objects (%),[3],7%
same,Population Membrane Permeable-Phenotype (%),[3],0%
same,Population Mitochondria Different-Phenotype (%),[3],74%
same,Population Mitotic Cells (%),[3],58%
same,Population Normal (%),[3],92%
same,Population Pyknosed Nuclei (%),[3],15%
same,Population Tubulin-Different-Phenotype (%),[3],67%
same,Total Cell Count,[3],395
same,Population Apoptotic (%),[4],66%
same,Population Fragmented Nuclei (%),[4],5%
same,Population Healthy Nuclei (%),[4],72%
same,Population Hoechst High Intensity Objects (%),[4],10%
same,Population Mitochondria Different-Phenotype (%),[4],90%
same,Population Mitotic Cells (%),[4],33%
same,Population Normal (%),[4],89%
same,Population Pyknosed Nuclei (%),[4],21%
same,Population Tubulin-Different-Phenotype (%),[4],70%
same,Total Cell Count,[4],303
same,Population Apoptotic (%),[5],32%
same,Population Fragmented Nuclei (%),[5],10%
same,Population Healthy Nuclei (%),[5],76%
same,Population Hoechst High Intensity Objects (%),[5],5%
same,Population Membrane Permeable-Phenotype (%),[5],0%
same,Population Mitochondria Different-Phenotype (%),[5],29%
same,Population Mitotic Cells (%),[5],68%
same,Population Normal (%),[5],94%
same,Population Pyknosed Nuclei (%),[5],13%
same,Population Tubulin-Different-Phenotype (%),[5],19%
same,Total Cell Count,[5],609
same,Population Healthy Nuclei (%),[6],82%
same,Population Hoechst High Intensity Objects (%),[6],6%
same,Population Mitochondria Different-Phenotype (%),[6],43%
same,Population Mitotic Cells (%),[6],67%
same,Population Normal (%),[6],93%
same,Population Pyknosed Nuclei (%),[6],6%
same,Population Tubulin-Different-Phenotype (%),[6],11%
same,Total Cell Count,[6],479
same,Population Apoptotic (%),[7],41%
same,Population Fragmented Nuclei (%),[7],8%
same,Population Healthy Nuclei (%),[7],68%
same,Population Hoechst High Intensity Objects (%),[7],4%
same,Population Membrane Permeable-Phenotype (%),[7],0%
same,Population Mitochondria Different-Phenotype (%),[7],64%
same,Population Mitotic Cells (%),[7],58%
same,Population Normal (%),[7],95%
same,Population Pyknosed Nuclei (%),[7],23%
same,Population Tubulin-Different-Phenotype (%),[7],46%
same,Total Cell Count,[7],468
same,Population Apoptotic (%),[8],49%
same,Population Fragmented Nuclei (%),[8],3%
same,Population Healthy Nuclei (%),[8],76%
same,Population Hoechst High Intensity Objects (%),[8],6%
same,Population Membrane Permeable-Phenotype (%),[8],1%
same,Population Mitochondria Different-Phenotype (%),[8],76%
same,Population Mitotic Cells (%),[8],50%
same,Population Normal (%),[8],93%
same,Population Pyknosed Nuclei (%),[8],19%
same,Population Tubulin-Different-Phenotype (%),[8],47%
same,Total Cell Count,[8],378
same,Population Apoptotic (%),[9],18%
same,Population Fragmented Nuclei (%),[9],11%
same,Population Healthy Nuclei (%),[9],80%
same,Population Hoechst High Intensity Objects (%),[9],3%
same,Population Membrane Permeable-Phenotype (%),[9],1%
same,Population Mitochondria Different-Phenotype (%),[9],16%
same,Population Mitotic Cells (%),[9],81%
same,Population Normal (%),[9],96%
same,Population Pyknosed Nuclei (%),[9],7%
same,Population Tubulin-Different-Phenotype (%),[9],10%
same,Total Cell Count,[9],1012
same,Population Apoptotic (%),[10],30%
same,Population Fragmented Nuclei (%),[10],14%
same,Population Healthy Nuclei (%),[10],79%
same,Population Hoechst High Intensity Objects (%),[10],4%
same,Population Membrane Permeable-Phenotype (%),[10],0%
same,Population Mitochondria Different-Phenotype (%),[10],21%
same,Population Mitotic Cells (%),[10],69%
same,Population Normal (%),[10],95%
same,Population Pyknosed Nuclei (%),[10],5%
same,Population Tubulin-Different-Phenotype (%),[10],12%
same,Total Cell Count,[10],685
same,Population Apoptotic (%),[11],31%
same,Population Fragmented Nuclei (%),[11],9%
same,Population Healthy Nuclei (%),[11],73%
same,Population Hoechst High Intensity Objects (%),[11],3%
same,Population Membrane Permeable-Phenotype (%),[11],0%
same,Population Mitochondria Different-Phenotype (%),[11],47%
same,Population Mitotic Cells (%),[11],68%
same,Population Normal (%),[11],96%
same,Population Pyknosed Nuclei (%),[11],16%
same,Population Tubulin-Different-Phenotype (%),[11],19%
same,Total Cell Count,[11],641
same,Population Apoptotic (%),[12],55%
same,Population Fragmented Nuclei (%),[12],8%
same,Population Healthy Nuclei (%),[12],76%
same,Population Hoechst High Intensity Objects (%),[12],5%
same,Population Mitochondria Different-Phenotype (%),[12],66%
same,Population Mitotic Cells (%),[12],44%
same,Population Normal (%),[12],94%
same,Population Pyknosed Nuclei (%),[12],15%
same,Population Tubulin-Different-Phenotype (%),[12],28%
same,Total Cell Count,[12],525
